Here are results for eight compounds from ChEMBL document CHEMBL1152813, “Synthesis of puromycin derivatives with backbone-elongated substrates and associated translation inhibitory activities” (Bioorg Med Chem, 2009).

Data set [1] relates to Escherichia coli. Kind of data set: Inhibition of firefly luciferase mRNA translation in Escherichia coli after 1 hr relative to control. It is filed as functional. An outline of the steps:
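Reconstituted E. coli translation system translating firefly luciferase mRNA with CCPmn derivatives at 2.5–30 µM (2.5–120 µM for some), 1 h incubation. Luciferase activity (c.p.s.) read by luminescence counter; translation efficiency (%) set against a serial-dilution calibration of control luciferase translated without CCPmns; three independent experiments, standard deviations.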

Data set [2] is described as follows: Solubility in water. The settings on record: buffer. It counts as physicochemical.

With `C[C@H](CO)C(=O)N[C@H]1[C@@H](O)[C@H](n2cnc3c(N(C)C)ncnc32)O[C@@H]1COP(=O)(O)O[C@H]1[C@@H](O)[C@H](n2ccc(N)nc2=O)O[C@@H]1COP(=O)(O)O[C@H]1[C@@H](O)[C@H](n2ccc(N)nc2=O)O[C@@H]1CO`, the IC50 in data set [1] was found to be 12 µM. The solubility result in data set [2] is recorded as “Soluble”. As for `C[C@H](CO)C(=O)N[C@H]1[C@@H](O)[C@H](n2cnc3c(N(C)C)ncnc32)O[C@@H]1COP(=O)(O)O`, in data set [2], the solubility result is recorded as “Soluble”. Regarding `CC(=O)N[C@H]1[C@@H](O)[C@H](n2cnc3c(N(C)C)ncnc32)O[C@@H]1COP(=O)(O)O`, the solubility entry in data set [2] is recorded as “Soluble”.

`COc1ccc(C[C@H](N)C(=O)N[C@H]2[C@@H](O)[C@H](n3cnc4c(N(C)C)ncnc43)O[C@@H]2COP(=O)(O)O[C@H]2[C@@H](O)[C@H](n3ccc(N)nc3=O)O[C@@H]2COP(=O)(O)O[C@H]2[C@@H](O)[C@H](n3ccc(N)nc3=O)O[C@@H]2CO)cc1`: the IC50 in data set [1] was determined as 5 µM. Further, the solubility result in data set [2] is listed as “Soluble”.

In the case of `CN(C)c1ncnc2c1ncn2[C@@H]1O[C@H](CO)[C@@H](NC(=O)CCO)[C@H]1O`, the solubility entry in data set [2] was “Insoluble”. As for `C[C@H](CN)C(=O)N[C@H]1[C@@H](O)[C@H](n2cnc3c(N(C)C)ncnc32)O[C@@H]1COP(=O)(O)O[C@H]1[C@@H](O)[C@H](n2ccc(N)nc2=O)O[C@@H]1COP(=O)(O)O[C@H]1[C@@H](O)[C@H](n2ccc(N)nc2=O)O[C@@H]1CO`, in data set [1], the IC50 was determined as 33 µM. Besides, the solubility result in data set [2] is “Soluble”. For `C[C@H](CN)C(=O)N[C@H]1[C@@H](O)[C@H](n2cnc3c(N(C)C)ncnc32)O[C@@H]1COP(=O)(O)O`, the solubility result in data set [2] is given as “Soluble”. `CC(=O)N[C@H]1[C@@H](O)[C@H](n2cnc3c(N(C)C)ncnc32)O[C@@H]1COP(=O)(O)O[C@H]1[C@@H](O)[C@H](n2ccc(N)nc2=O)O[C@@H]1COP(=O)(O)O[C@H]1[C@@H](O)[C@H](n2ccc(N)nc2=O)O[C@@H]1CO` had an IC50 in data set [1] of 66 µM. Moreover, in data set [2], the solubility result is recorded as “Soluble”.

As a reminder, the IC50 is the concentration at which inhibition is half-maximal. Higher therefore signals a need for much substance.
